Active and inactive are the calls of the source. No cut-off for these calls is given here.
Columns and labels:
BJ [1] = assay: Induction of mitochondrial structural integrity loss in human BJ cells expressing TERT, LT, ST and RAS G12V mutant genes cells at 1 uM after 5 hrs; assay type: functional, cell-based
Summary of the method: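 Mitochondria of BJ-TERT/LT/ST/RASV12 cells examined by transmission electron microscopy after staurosporine 1 µM for 5 h. Fixed in 2.5% glutaraldehyde in Sorenson's buffer pH 7.2, post-fixed in 1% OsO4, block-stained with tannic acid, resin-embedded. Thin sections stained with uranyl acetate and lead citrate.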

BJ [2] = assay: Induction of cytochrome c release in cytosolic fraction of human BJ cell expressing TERT, LT, ST and RAS G12V mutant genes at 1 uM; assay type: functional, cell-based
Summary of the method: (§1)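 BJ-TERT/LT/ST/RASV12 cells (3 × 10^6 per dish, overnight at 37 °C, 5% CO2) treated with staurosporine 1 µM for 6 h. Cells swollen on ice 15 min in sucrose/HEPES pH 7.5 buffer, lysed through 25-gauge needle. Nuclei removed at 400g, mitochondria pelleted at 10,500g. Cytosolic supernatant and mitochondrial pellet probed for cytochrome c by western blot.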

BJ [3] = assay: Induction of cytochrome c release in mitochondrial fraction of human BJ cell expressing TERT, LT, ST and RAS G12V mutant genes at 1 uM; assay type: functional, cell-based; summary of the method: as §1
BJ [4] = assay: Antitumor activity against human BJ cells expressing TERT, LT, ST and RAS G12V mutant genes assessed as survival relative to control; assay type: functional
HT-1080 = assay: Antitumor activity against human HT1080 cells assessed as survival relative to control; assay type: functional
BJ [5] = assay: Induction of cell death in human BJ cells expressing TERT, LT, ST and RAS G12V mutant genes cells at 9 uM; assay type: functional, cell-based

SMILES	Survival (BJ [4])	Survival (HT-1080)	further results
CN[C@@H]1C[C@H]2O[C@@](C)([C@@H]1OC)n1c3ccccc3c3c4c(c5c6ccccc6n2c5c31)C(=O)NC4	–	–	Activity (BJ [1]): inactive; Activity (BJ [2]): Active; Activity (BJ [3]): Active
N#CC(=C(/N)Sc1ccccc1N)/C(C#N)=C(\N)Sc1ccccc1N	82%	17%	–
COc1cccc(-c2cc(=O)c3ccccc3o2)c1N	78%	26%	–
CC(C)NC(=O)N(CCN1CCN(C(=O)COc2ccc(Cl)cc2)CC1)Cc1ccc(F)cc1	–	–	IC50 (BJ [5]): 10 µM

From ChEMBL document CHEMBL1145520, “RAS-RAF-MEK-dependent oxidative cell death involving voltage-dependent anion channels” (Nature, 2007)
